Measured values: ChEMBL document CHEMBL4330096, “Discovery of potent and selective 5-azaindazole inhibitors of leucine-rich repeat kinase 2 (LRRK2) - Part 1” (Bioorg Med Chem Lett, 2019)

Assays:
[1] = target: Tyrosine-protein kinase CSK (Homo sapiens) (UniProt P41240); assay: Inhibition of CSK (unknown origin) at 10 uM relative to control
Method in brief: (§1)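 Single-point screen of each compound against a panel of 59 protein kinases, at 1 or 10 μM. The panel data are also summarised as a rescaled geometric mean selectivity score.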

[2] = target: Mitogen-activated protein kinase 1 (Homo sapiens) (UniProt P28482); assay: Inhibition of ERK2 (unknown origin) at 10 uM relative to control; method in brief: as §1
[3] = target: Mitogen-activated protein kinase 8 (Homo sapiens) (UniProt P45983); assay: Inhibition of JNK1 (unknown origin) at 10 uM relative to control; method in brief: as §1
[4] = target: Tyrosine-protein kinase Lck (Homo sapiens) (UniProt P06239); assay: Inhibition of Lck (unknown origin) at 10 uM relative to control; method in brief: as §1
[5] = target: T1, Serine/threonine-protein kinase 3 (Homo sapiens) (UniProt Q13188); assay: Inhibition of MST2 (unknown origin) at 10 uM relative to control
T1 sequence (whole entry): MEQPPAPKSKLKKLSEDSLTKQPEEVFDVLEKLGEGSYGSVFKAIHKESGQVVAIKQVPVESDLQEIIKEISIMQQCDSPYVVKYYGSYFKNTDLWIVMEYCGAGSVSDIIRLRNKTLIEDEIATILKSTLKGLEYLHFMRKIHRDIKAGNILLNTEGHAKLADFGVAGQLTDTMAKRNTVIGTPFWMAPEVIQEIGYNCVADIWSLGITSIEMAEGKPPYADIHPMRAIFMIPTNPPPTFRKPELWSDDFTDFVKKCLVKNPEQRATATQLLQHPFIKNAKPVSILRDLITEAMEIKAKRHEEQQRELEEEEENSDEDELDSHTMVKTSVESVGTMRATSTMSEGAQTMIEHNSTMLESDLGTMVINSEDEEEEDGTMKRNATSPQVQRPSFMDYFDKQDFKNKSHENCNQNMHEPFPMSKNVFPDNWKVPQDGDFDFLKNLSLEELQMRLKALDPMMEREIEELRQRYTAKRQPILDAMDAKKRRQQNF
Method in brief: (§2)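 Single-concentration screen of each compound against a 59-protein-kinase panel, run at 10 µM or 1 µM. Activity relative to control is shown as a heat map across the panel.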

[6] = target: AMP-activated protein kinase, AMPK (Homo sapiens) (UniProt P54646+O43741+P54619+Q9UGJ0+Q9Y478+Q13131+Q9UGI9); assay: Inhibition of AMPK (unknown origin) at 10 uM relative to control; assay type: protein-complex assay; method in brief: as §1
[7] = target: Mitogen-activated protein kinase 3 (Homo sapiens) (UniProt P27361); assay: Inhibition of ERK1 (unknown origin) at 10 uM relative to control; method in brief: as §1
[8] = target: Fibroblast growth factor receptor 1 (Homo sapiens) (UniProt P11362); assay: Inhibition of FGFR1 (unknown origin) at 10 uM relative to control; method in brief: as §1
[9] = target: Glycogen synthase kinase-3 beta (Homo sapiens) (UniProt P49841); assay: Inhibition of GSK3b (unknown origin) at 10 uM relative to control; method in brief: as §1
Sequence of Glycogen synthase kinase-3 beta (Homo sapiens) (P49841 whole entry, looked up): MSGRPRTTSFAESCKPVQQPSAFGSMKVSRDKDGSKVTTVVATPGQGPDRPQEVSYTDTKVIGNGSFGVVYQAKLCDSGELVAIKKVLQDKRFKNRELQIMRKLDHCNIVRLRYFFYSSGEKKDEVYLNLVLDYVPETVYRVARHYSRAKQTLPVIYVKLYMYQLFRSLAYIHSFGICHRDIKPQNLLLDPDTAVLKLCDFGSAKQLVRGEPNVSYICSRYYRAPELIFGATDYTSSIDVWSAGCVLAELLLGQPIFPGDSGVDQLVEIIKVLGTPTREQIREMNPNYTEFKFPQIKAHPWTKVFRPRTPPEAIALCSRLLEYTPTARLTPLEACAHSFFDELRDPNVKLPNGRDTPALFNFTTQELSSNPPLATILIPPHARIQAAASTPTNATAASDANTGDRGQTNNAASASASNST

[10] = target: Homeodomain-interacting protein kinase 2 (Homo sapiens) (UniProt Q9H2X6); assay: Inhibition of HIPK2 (unknown origin) at 10 uM relative to control; method in brief: as §1
Sequence of Homeodomain-interacting protein kinase 2 (Homo sapiens) (Q9H2X6 whole entry, looked up): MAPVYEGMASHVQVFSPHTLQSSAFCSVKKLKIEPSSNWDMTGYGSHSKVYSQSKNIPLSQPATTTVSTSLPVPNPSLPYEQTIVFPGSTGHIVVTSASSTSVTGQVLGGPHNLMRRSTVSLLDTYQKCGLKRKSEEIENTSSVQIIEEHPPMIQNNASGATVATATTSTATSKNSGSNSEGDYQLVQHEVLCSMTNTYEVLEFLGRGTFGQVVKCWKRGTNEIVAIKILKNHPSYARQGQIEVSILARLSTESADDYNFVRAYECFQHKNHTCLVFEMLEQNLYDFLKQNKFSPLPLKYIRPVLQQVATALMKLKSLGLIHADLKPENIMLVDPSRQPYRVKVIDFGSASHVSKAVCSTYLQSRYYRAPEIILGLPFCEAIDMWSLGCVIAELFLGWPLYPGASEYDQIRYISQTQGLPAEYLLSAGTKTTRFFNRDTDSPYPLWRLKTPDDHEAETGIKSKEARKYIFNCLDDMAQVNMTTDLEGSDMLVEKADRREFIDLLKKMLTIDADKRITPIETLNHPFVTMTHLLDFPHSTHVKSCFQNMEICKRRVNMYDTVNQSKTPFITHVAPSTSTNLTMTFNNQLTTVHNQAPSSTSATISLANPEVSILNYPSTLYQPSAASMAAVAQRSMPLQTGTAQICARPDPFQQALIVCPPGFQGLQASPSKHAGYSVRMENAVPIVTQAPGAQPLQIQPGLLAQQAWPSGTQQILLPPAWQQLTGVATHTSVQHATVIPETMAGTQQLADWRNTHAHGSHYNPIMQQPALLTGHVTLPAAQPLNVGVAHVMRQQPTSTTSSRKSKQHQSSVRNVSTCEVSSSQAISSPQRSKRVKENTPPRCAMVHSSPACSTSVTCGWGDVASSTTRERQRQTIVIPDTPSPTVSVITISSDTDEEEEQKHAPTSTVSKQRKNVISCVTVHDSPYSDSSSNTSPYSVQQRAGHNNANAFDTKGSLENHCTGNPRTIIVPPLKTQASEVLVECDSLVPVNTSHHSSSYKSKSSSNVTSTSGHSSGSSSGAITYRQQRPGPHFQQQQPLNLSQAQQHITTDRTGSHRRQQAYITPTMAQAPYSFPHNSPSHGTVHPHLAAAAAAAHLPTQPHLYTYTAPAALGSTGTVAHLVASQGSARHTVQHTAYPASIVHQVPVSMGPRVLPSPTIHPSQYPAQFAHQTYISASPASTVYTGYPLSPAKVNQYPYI

[11] = target: Insulin-like growth factor 1 receptor (Homo sapiens) (UniProt P08069); assay: Inhibition of IGF1R (unknown origin) at 10 uM relative to control; method in brief: as §1
Sequence of Insulin-like growth factor 1 receptor (Homo sapiens) (P08069 31-736 limits assumed): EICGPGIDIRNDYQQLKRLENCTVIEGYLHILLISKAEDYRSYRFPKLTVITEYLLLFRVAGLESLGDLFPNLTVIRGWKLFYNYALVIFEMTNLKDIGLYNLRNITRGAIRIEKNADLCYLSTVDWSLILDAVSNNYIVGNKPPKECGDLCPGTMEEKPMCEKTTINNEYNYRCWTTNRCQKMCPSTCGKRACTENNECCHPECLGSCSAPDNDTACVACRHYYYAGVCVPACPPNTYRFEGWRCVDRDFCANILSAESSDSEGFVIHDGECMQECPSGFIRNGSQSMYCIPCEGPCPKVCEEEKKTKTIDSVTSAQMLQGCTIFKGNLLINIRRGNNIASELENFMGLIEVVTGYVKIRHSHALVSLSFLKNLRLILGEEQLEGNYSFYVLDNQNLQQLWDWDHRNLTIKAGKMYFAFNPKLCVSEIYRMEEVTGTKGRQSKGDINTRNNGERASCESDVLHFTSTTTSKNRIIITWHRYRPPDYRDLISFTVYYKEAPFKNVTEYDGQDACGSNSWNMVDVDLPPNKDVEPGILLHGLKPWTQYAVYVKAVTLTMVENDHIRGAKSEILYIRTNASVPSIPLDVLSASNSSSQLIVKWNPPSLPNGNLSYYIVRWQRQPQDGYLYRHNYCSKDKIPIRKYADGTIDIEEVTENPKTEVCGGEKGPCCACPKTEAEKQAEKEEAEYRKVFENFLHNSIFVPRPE
Sequence of Insulin-like growth factor 1 receptor (Homo sapiens) (P08069 741-1367 limits assumed): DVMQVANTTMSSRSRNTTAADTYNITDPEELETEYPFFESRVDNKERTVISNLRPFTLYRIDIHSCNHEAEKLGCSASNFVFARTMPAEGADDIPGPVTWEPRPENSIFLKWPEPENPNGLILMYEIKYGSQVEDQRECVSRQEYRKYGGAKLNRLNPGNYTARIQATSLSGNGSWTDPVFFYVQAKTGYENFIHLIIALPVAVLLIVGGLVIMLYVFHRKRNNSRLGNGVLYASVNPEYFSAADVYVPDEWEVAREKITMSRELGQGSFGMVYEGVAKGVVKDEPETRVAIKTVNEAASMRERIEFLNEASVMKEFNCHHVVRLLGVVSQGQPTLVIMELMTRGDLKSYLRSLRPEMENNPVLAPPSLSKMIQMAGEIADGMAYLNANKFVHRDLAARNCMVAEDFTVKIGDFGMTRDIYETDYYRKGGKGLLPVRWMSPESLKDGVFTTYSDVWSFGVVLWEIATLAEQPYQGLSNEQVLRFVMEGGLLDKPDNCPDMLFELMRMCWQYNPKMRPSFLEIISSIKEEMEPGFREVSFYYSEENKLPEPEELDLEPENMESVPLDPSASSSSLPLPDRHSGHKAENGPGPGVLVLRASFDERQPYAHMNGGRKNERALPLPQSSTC

[12] = target: Dual specificity mitogen-activated protein kinase kinase 1 (Homo sapiens) (UniProt Q02750); assay: Inhibition of MKK1 (unknown origin) at 10 uM relative to control; method in brief: as §2
Sequence of Dual specificity mitogen-activated protein kinase kinase 1 (Homo sapiens) (Q02750 whole entry): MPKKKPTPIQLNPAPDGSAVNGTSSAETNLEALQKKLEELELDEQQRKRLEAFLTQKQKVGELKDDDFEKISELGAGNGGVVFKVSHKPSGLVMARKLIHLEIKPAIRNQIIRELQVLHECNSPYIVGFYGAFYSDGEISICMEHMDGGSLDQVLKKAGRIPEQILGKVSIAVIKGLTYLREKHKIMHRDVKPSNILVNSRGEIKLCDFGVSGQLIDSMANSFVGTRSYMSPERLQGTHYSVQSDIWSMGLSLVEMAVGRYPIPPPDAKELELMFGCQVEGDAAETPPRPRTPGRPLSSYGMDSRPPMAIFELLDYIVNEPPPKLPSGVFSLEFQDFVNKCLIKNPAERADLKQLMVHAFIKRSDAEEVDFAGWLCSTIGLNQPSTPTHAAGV

[13] = target: Serine/threonine-protein kinase 26 (Homo sapiens) (UniProt Q9P289); assay: Inhibition of MST4 (unknown origin) at 10 uM relative to control; method in brief: as §2
[14] = target: Serine/threonine-protein kinase PAK 4 (Homo sapiens) (UniProt O96013); assay: Inhibition of PAK4 (unknown origin) at 10 uM relative to control; method in brief: as §2
[15] = species on record: Homo sapiens; assay: Inhibition of PKA (unknown origin) at 10 uM relative to control; method in brief: as §2
[16] = target: T2, Protein kinase C zeta type (Homo sapiens) (UniProt Q05513); assay: Inhibition of PKCz (unknown origin) at 10 uM relative to control; method in brief: as §2
T2 sequence (whole entry): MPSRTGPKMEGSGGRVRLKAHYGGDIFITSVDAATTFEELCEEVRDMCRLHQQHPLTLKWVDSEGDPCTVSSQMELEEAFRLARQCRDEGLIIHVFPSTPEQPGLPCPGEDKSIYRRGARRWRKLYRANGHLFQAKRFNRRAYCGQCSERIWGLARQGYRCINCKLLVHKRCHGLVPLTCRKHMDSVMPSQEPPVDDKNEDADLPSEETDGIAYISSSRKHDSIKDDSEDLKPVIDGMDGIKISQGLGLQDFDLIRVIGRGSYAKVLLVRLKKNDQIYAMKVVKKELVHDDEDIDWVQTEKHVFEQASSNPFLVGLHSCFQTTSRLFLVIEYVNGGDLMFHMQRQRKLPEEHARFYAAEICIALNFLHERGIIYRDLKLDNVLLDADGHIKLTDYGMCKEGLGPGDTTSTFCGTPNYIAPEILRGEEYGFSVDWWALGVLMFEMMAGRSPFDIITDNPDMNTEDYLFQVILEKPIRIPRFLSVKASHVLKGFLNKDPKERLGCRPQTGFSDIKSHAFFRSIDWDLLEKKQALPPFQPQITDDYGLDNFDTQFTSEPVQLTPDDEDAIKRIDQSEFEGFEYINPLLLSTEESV

[17] = target: Serine/threonine-protein kinase N2 (Homo sapiens) (UniProt Q16513); assay: Inhibition of PRK2 (unknown origin) at 10 uM relative to control; method in brief: as §2
[18] = target: Rho-associated protein kinase 2 (Homo sapiens) (UniProt O75116); assay: Inhibition of ROCK2 (unknown origin) at 10 uM relative to control; method in brief: as §2
Sequence of Rho-associated protein kinase 2 (Homo sapiens) (O75116 whole entry, looked up): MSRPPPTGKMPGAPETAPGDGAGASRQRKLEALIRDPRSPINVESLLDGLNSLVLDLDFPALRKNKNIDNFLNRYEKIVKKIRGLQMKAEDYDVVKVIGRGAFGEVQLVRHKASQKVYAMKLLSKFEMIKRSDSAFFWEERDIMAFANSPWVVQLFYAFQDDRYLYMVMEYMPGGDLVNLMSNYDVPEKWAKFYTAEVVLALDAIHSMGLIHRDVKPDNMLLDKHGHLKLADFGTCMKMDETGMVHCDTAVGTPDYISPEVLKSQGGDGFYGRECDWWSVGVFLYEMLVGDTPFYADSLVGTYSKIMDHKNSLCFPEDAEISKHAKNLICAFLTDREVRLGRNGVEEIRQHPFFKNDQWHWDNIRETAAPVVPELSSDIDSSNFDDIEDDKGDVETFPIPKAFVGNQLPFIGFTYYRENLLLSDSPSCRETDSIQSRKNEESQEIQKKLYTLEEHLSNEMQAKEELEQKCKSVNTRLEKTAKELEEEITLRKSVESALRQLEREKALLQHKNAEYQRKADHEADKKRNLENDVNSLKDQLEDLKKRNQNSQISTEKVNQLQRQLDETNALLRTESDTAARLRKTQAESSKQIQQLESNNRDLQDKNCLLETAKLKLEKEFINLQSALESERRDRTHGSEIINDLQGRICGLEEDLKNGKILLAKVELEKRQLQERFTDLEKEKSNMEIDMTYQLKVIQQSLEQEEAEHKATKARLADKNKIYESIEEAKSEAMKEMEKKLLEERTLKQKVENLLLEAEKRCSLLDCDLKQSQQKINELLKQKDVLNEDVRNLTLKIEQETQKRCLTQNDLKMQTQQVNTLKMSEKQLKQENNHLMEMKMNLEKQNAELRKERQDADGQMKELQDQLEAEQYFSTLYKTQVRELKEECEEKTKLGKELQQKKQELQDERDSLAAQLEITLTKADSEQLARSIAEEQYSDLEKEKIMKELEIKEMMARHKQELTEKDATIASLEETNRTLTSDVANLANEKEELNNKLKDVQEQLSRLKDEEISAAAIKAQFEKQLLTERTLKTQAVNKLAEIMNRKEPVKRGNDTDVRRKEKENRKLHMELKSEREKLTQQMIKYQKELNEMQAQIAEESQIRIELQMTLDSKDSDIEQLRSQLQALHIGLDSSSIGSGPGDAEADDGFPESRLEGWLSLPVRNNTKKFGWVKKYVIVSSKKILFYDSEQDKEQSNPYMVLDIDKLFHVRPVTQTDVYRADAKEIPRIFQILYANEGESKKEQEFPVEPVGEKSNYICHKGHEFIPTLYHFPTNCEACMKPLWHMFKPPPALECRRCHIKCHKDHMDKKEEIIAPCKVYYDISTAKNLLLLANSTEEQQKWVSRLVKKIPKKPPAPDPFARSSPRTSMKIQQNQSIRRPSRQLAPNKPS

[19] = target: T3, Serine/threonine-protein kinase Sgk1 (Homo sapiens) (UniProt O00141); assay: Inhibition of SGK1 (unknown origin) at 10 uM relative to control
T3 sequence (whole entry): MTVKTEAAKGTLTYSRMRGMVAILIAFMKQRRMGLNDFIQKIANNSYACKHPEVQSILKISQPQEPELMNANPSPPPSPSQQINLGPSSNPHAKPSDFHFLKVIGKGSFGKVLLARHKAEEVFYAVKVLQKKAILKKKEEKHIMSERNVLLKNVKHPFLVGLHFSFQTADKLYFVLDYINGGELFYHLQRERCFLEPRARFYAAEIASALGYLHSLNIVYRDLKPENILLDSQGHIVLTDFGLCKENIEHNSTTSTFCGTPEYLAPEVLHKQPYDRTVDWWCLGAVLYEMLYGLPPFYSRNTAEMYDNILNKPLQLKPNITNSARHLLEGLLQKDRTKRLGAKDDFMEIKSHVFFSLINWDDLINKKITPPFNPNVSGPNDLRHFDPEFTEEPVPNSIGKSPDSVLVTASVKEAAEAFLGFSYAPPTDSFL
Method in brief: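 Single-concentration screen across a panel of 59 protein kinases, with each compound tested at one fixed concentration. The read-out is residual kinase activity relative to control. Panel results are also condensed into a rescaled geometric mean (RGM) selectivity score.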

Cc1n[nH]c2ccnc(Nc3ccc4ncsc4c3)c12
inhibition [1]: 0%
inhibition [2]: 24%
inhibition [3]: 56%
inhibition [4]: 8%
inhibition [5]: 72%

Cc1n[nH]c2ccnc(OC3CCCCC3)c12
inhibition [6]: 82%
inhibition [1]: 20%
inhibition [7]: 48%
inhibition [2]: 66%
inhibition [8]: 84%
inhibition [9]: 73%
inhibition [10]: 56%
inhibition [11]: 98%
inhibition [3]: 86%
inhibition [4]: 47%
inhibition [12]: 96%
inhibition [5]: 79%
inhibition [13]: 48%
inhibition [14]: 85%
inhibition [15]: 93%
inhibition [16]: 19%
inhibition [17]: 92%
inhibition [18]: 92%
inhibition [19]: 73%

Cc1n[nH]c2ccnc(Nc3ccccc3F)c12
inhibition [6]: 56%
inhibition [1]: 8%
inhibition [7]: 69%
inhibition [2]: 77%
inhibition [8]: 66%
inhibition [9]: 53%
inhibition [10]: 50%
inhibition [11]: 81%
inhibition [3]: 55%
inhibition [4]: 22%
inhibition [12]: 57%
inhibition [5]: 66%
inhibition [13]: 28%
inhibition [14]: 44%
inhibition [15]: 9%
inhibition [16]: 0%
inhibition [17]: 50%
inhibition [18]: 62%
inhibition [19]: 69%

Cc1n[nH]c2ccnc(NC3CCCCC3)c12
inhibition [6]: 29%
inhibition [1]: 0%
inhibition [7]: 40%
inhibition [2]: 29%
inhibition [8]: 69%
inhibition [9]: 23%
inhibition [10]: 38%
inhibition [11]: 88%
inhibition [3]: 32%
inhibition [4]: 13%
inhibition [12]: 57%
inhibition [5]: 80%
inhibition [13]: 51%
inhibition [14]: 40%
inhibition [15]: 49%
inhibition [16]: 0%
inhibition [17]: 63%
inhibition [18]: 79%
inhibition [19]: 41%
